Results on 10 molecules are retold here after ChEMBL document CHEMBL3244302, “Potential long-acting anticonvulsants. 1; Synthesis and activity of succinimides containing an alkylating group at the 2 position” (J Med Chem, 1977).

The source made the active and inactive calls. Some results are limits rather than exact numbers.

In the first data set the test system is Mus musculus. Description: Anticonvulsant activity in mouse assessed as protection against metrazole-induced seizures at 300 mg/kg, ip after 30 mins by subcutaneous pentylenetetrazole seizure threshold test. The format is functional, organism-based. On the set-up: dose 300 mg/kg.
Settings: not given
In a few lines:
(§1)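 Screen in mice given 30, 100 or 300 mg/kg ip in 0.9% NaCl or 30% PEG 400 (0.01 ml/g), four animals per dose. Subcutaneous metrazole challenge was given to one mouse per dose at 30 min and to another at 4 h. Activity was scored as the lowest active dose.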
In the case of `CN1C(=O)CC(c2ccc(NC(=O)CCl)cc2)C1=O` (stereo not drawn), the outcome was inactive.
The same measure, in the same setting: under `CCC1(C)CC(=O)NC1=O` (stereo not drawn) [ETHOSUXIMIDE] stands “Active”.

For a further data set, the system named is Mus musculus. The experiment in a line: Anticonvulsant activity in mouse assessed as protection against maximal electroshock-induced hindlimb tonic extensor component of seizure at 100 mg/kg, ip after 4 hrs by MES test. The format is functional, organism-based. More on the design: dose 100 mg/kg.
Settings: not given
An outline of the steps: (§2)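 Mice were dosed ip at 30, 100 or 300 mg/kg in 0.9% NaCl or 30% PEG 400 (0.01 ml/g), with four animals per dose. One mouse per dose got MES at 30 min and another at 4 h. Stimulus: 60-Hz AC, 50 mA, 0.2 s, corneal electrodes. Protection was abolition of hindlimb tonic extension; the lowest active dose was scored.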
On the technique in general: The maximal electroshock test induces tonic seizures with an electrical stimulus.
On to `CN1C(=O)CC(c2ccc(NC(=O)CI)cc2)C1=O` (stereo not drawn), for which the result was Active.

Another data set concerns Mus musculus. Description: Anticonvulsant activity in ip dosed mouse assessed as protection against metrazole-induced seizures after 0.5 hrs by subcutaneous pentylenetetrazole seizure threshold test.
Settings: not given
The format is functional. An outline of the steps: (§3)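 Against subcutaneous metrazole in ip-dosed mice (0.9% NaCl or 30% PEG 400 vehicle), ED50 was taken at 30 min or at the time of peak effect (0.5 h or 2 h, as the line states). ED50 and confidence limits were derived by Litchfield–Wilcoxon.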
Turning to `CN1C(=O)CC(c2ccc(NC(=O)CBr)cc2)C1=O` (stereo not drawn), the ED50 (commonly the midpoint of the dose-response relation) came to 35 mg/kg.

Another data set deals with Mus musculus. Description: Anticonvulsant activity in mouse assessed as protection against metrazole-induced seizures at 30 mg/kg, ip after 30 mins by subcutaneous pentylenetetrazole seizure threshold test. The format is functional, organism-based.
Settings: not given
On the set-up: dose 30 mg/kg. In a few lines: as §1
In the case of `CN1C(=O)CC(CCN2C(=O)C=CC2=O)(c2ccccc2)C1=O` (stereo not drawn), the result was Active.
Same read-out and setting: under `CN1C(=O)CC(c2ccc(NC(=O)CBr)cc2)C1=O` (stereo not drawn) stands “Active”.
The same measure, in the same setting: the entry for `CN1C(=O)CC(C(=O)CBr)(c2ccccc2)C1=O` (stereo not drawn) is “Active”; for `CN1C(=O)CC(C)(c2ccccc2)C1=O` (stereo not drawn) [METHSUXIMIDE] it is “Active”.
As to `CN1C(=O)CC(c2ccc(N3C(=O)C=CC3=O)cc2)C1=O` (stereo not drawn), the outcome was Active.
For `CN1C(=O)CC(C(=O)CCl)(c2ccccc2)C1=O` (stereo not drawn), the outcome was Active.
Regarding `CN1C(=O)CC(c2ccccc2)C1=O` (stereo not drawn) [PHENSUXIMIDE], the result was Active.
Consider `CN1C(=O)CC(c2ccc(NC(=O)CI)cc2)C1=O` (stereo not drawn), for which the result was Active.

The test system of the next data set is Mus musculus. Description: Anticonvulsant activity in mouse assessed as protection against maximal electroshock-induced hindlimb tonic extensor component of seizure at 300 mg/kg, ip after 30 mins by MES test. On the set-up: dose 300 mg/kg. Format: functional, organism-based.
Settings: not given
In a few lines:
as §2
As to `CN1C(=O)CC(CCN2C(=O)C=CC2=O)(c2ccccc2)C1=O` (stereo not drawn), the result was inactive.
Still for that read-out and setting: under `CN1C(=O)CC(c2ccc(NC(=O)CBr)cc2)C1=O` (stereo not drawn) stands “inactive”; under `CN1C(=O)CC(C(=O)CBr)(c2ccccc2)C1=O` (stereo not drawn), “inactive”; under `CN1C(=O)CC(C)(c2ccccc2)C1=O` (stereo not drawn) [METHSUXIMIDE], “Active”.
On the same count and under the same terms, under `CN1C(=O)CC(c2ccc(NC(=O)CCl)cc2)C1=O` (stereo not drawn) stands “inactive”.
The same measure, in the same setting: under `CN1C(=O)CC(c2ccc(N3C(=O)C=CC3=O)cc2)C1=O` (stereo not drawn) stands “inactive”; under `CCC1(C)CC(=O)NC1=O` (stereo not drawn) [ETHOSUXIMIDE], “inactive”; under `CN1C(=O)CC(C(=O)CCl)(c2ccccc2)C1=O` (stereo not drawn), “Active”.
For the molecule `CN1C(=O)CC(c2ccc(NC(=O)CI)cc2)C1=O` (stereo not drawn), the result was inactive.

The subject of another data set is Mus musculus. Description: Anticonvulsant activity in mouse assessed as protection against maximal electroshock-induced hindlimb tonic extensor component of seizure at 100 mg/kg, ip after 30 mins by MES test. On the set-up: dose 100 mg/kg. The format is functional, organism-based.
Settings: not given
An outline of the steps: as §2
Turning to `CN1C(=O)CC(c2ccccc2)C1=O` (stereo not drawn) [PHENSUXIMIDE], the outcome was Active.

For another data set, the system named is Mus musculus. The experiment in a line: Anticonvulsant activity in mouse assessed as protection against maximal electroshock-induced hindlimb tonic extensor component of seizure at 30 mg/kg, ip after 4 hrs by MES test. Format: functional, organism-based. More on the design: dose 30 mg/kg.
Settings: not given
An outline of the steps:
as §2
With `CN1C(=O)CC(CCN2C(=O)C=CC2=O)(c2ccccc2)C1=O` (stereo not drawn), the outcome was Active.

The test system of a further data set is Mus musculus. Description: Anticonvulsant activity in ip dosed mouse assessed as protection against metrazole-induced seizures by subcutaneous pentylenetetrazole seizure threshold test. Format: functional.
Settings: not given
An outline of the steps:
as §3
Consider `CN1C(=O)CC(C)(c2ccccc2)C1=O` (stereo not drawn) [METHSUXIMIDE], for which the ED50 stood at 35 mg/kg.
As to `CCC1(C)CC(=O)NC1=O` (stereo not drawn) [ETHOSUXIMIDE], the median effective dose (ED50) amounted to 130 mg/kg.
Still for that read-out and setting: the figure for `CN1C(=O)CC(c2ccccc2)C1=O` (stereo not drawn) [PHENSUXIMIDE] is 50 mg/kg.

The subject of a further data set is Mus musculus. The experiment in a line: Anticonvulsant activity against metrazole-induced seizures in ip dosed mouse assessed as duration of action by subcutaneous pentylenetetrazole seizure threshold test. Format: functional.
Settings: not given
An outline of the steps: as §1
As to `CN1C(=O)CC(CCN2C(=O)C=CC2=O)(c2ccccc2)C1=O` (stereo not drawn), the Time was 3.5 h.
With `CN1C(=O)CC(c2ccc(NC(=O)CBr)cc2)C1=O` (stereo not drawn), the Time is 3.5 h.

Another data set concerns Mus musculus. The experiment in a line: Anticonvulsant activity in ip dosed mouse assessed as protection against metrazole-induced seizures after 2 hrs by subcutaneous pentylenetetrazole seizure threshold test.
Settings: not given
The format is functional. An outline of the steps: as §3
For the molecule `CN1C(=O)CC(C(=O)CCl)(c2ccccc2)C1=O` (stereo not drawn), the median effective dose (ED50) is 100 mg/kg.

In a further data set the test system is Mus musculus. Description: Anticonvulsant activity in mouse assessed as protection against metrazole-induced seizures at 300 mg/kg, ip after 4 hrs by subcutaneous pentylenetetrazole seizure threshold test. The format is functional, organism-based. On the set-up: dose 300 mg/kg.
Settings: not given
An outline of the steps:
as §1
With `CN1C(=O)CC(C(=O)CBr)(c2ccccc2)C1=O` (stereo not drawn), the outcome was inactive.
Regarding `CN1C(=O)CC(C)(c2ccccc2)C1=O` (stereo not drawn) [METHSUXIMIDE], the result was inactive.
Same read-out and setting: under `CN1C(=O)CC(c2ccc(NC(=O)CCl)cc2)C1=O` (stereo not drawn) stands “inactive”; under `CN1C(=O)CC(c2ccc(N3C(=O)C=CC3=O)cc2)C1=O` (stereo not drawn), “inactive”; under `CCC1(C)CC(=O)NC1=O` (stereo not drawn) [ETHOSUXIMIDE], “inactive”.
Same read-out and setting: under `CN1C(=O)CC(C(=O)CCl)(c2ccccc2)C1=O` (stereo not drawn) stands “inactive”.
Turning to `CN1C(=O)CC(c2ccc(NC(=O)CI)cc2)C1=O` (stereo not drawn), the outcome was inactive.

The test system of the next data set is Mus musculus. The experiment in a line: Anticonvulsant activity in ip dosed mouse assessed as protection against maximal electroshock-induced hindlimb tonic extensor component of seizure after 2 hrs by MES test. The format is functional.
Settings: not given
An outline of the steps:
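MES ED50 in ip-dosed mice (0.9% NaCl or 30% PEG 400 vehicle) was read at the time of peak effect (2 h). Stimulus: 60-Hz AC, 50 mA, 0.2 s via corneal electrodes, with abolition of hindlimb tonic extension as the end point. ED50 and confidence limits were derived by Litchfield–Wilcoxon.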
Consider `CN1C(=O)CC(C(=O)CCl)(c2ccccc2)C1=O` (stereo not drawn), for which the 50% effective dose (ED50) is 225 mg/kg.

The subject of another data set is Mus musculus. Description: Neurotoxicity in ip dosed mouse assessed as CNS depression. The format is toxicity, organism-based, Central nervous system. The conditions noted are these: in vivo.
With `CN1C(=O)CC(CCN2C(=O)C=CC2=O)(c2ccccc2)C1=O` (stereo not drawn), the Activity entry is “Toxic”.
Same read-out and setting: the entry for `CN1C(=O)CC(c2ccc(NC(=O)CBr)cc2)C1=O` (stereo not drawn) is “Toxic”; for `CN1C(=O)CC(c2ccc(N3C(=O)C=CC3=O)cc2)C1=O` (stereo not drawn) it is “Toxic”; for `CN1C(=O)CC(c2ccc(NC(=O)CI)cc2)C1=O` (stereo not drawn) it is “Toxic”.

System in the next data set: not listed separately
Description: Neurotoxicity in ip dosed mouse by rotarod test. Conditions: in vivo. The format is toxicity, organism-based. Background: The rotarod test checks motor coordination on a turning rod.
With `CN1C(=O)CC(c2ccc(NC(=O)CBr)cc2)C1=O` (stereo not drawn), the TD50 (commonly the dose at which the toxic effect under study appears in half of the subjects) came out at 54 mg/kg.
For the molecule `CN1C(=O)CC(C)(c2ccccc2)C1=O` (stereo not drawn) [METHSUXIMIDE], the TD50 was determined as 188 mg/kg.
Same read-out and setting: under `CN1C(=O)CC(c2ccccc2)C1=O` (stereo not drawn) [PHENSUXIMIDE] stands 232 mg/kg.

A further data set has as its system Mus musculus. The experiment in a line: Anticonvulsant activity in ip dosed mouse assessed as protection against maximal electroshock-induced hindlimb tonic extensor component of seizure by MES test.
Settings: not given
Format: functional. In a few lines: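 Mice dosed ip at 30, 100 and 300 mg/kg, compound in 0.9% NaCl or 30% PEG 400 (0.01 ml/g); four animals per dose, one tested at 30 min and one at 4 h. Seizure induced by 60-Hz corneal current, 50 mA, 0.2 s; protection = abolition of hindlimb tonic extension. ED50 with confidence limits by Litchfield–Wilcoxon.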
Take `CN1C(=O)CC(C)(c2ccccc2)C1=O` (stereo not drawn) [METHSUXIMIDE]: the ED50 was found to be 76 mg/kg.
On the same count and under the same terms, under `CCC1(C)CC(=O)NC1=O` (stereo not drawn) [ETHOSUXIMIDE] stands above 1000 mg/kg.

For the next data set, the system named is Mus musculus. Description: Anticonvulsant activity in mouse assessed as protection against maximal electroshock-induced hindlimb tonic extensor component of seizure at 300 mg/kg, ip after 4 hrs by MES test.
Settings: not given
On the set-up: dose 300 mg/kg. The format is functional, organism-based. An outline of the steps:
as §2
With `CN1C(=O)CC(c2ccc(NC(=O)CBr)cc2)C1=O` (stereo not drawn), the result was inactive.
Still for that read-out and setting: under `CN1C(=O)CC(C(=O)CBr)(c2ccccc2)C1=O` (stereo not drawn) stands “inactive”.
In the case of `CN1C(=O)CC(C)(c2ccccc2)C1=O` (stereo not drawn) [METHSUXIMIDE], the result was Active.
Same read-out and setting: the entry for `CN1C(=O)CC(c2ccc(NC(=O)CCl)cc2)C1=O` (stereo not drawn) is “inactive”.
On the same count and under the same terms, under `CN1C(=O)CC(c2ccc(N3C(=O)C=CC3=O)cc2)C1=O` (stereo not drawn) stands “inactive”.
As to `CCC1(C)CC(=O)NC1=O` (stereo not drawn) [ETHOSUXIMIDE], the result was inactive.
`CN1C(=O)CC(C(=O)CCl)(c2ccccc2)C1=O` (stereo not drawn): the outcome was Active.
In the case of `CN1C(=O)CC(c2ccccc2)C1=O` (stereo not drawn) [PHENSUXIMIDE], the outcome was Active.

The test system of a further data set is Mus musculus. Description: Anticonvulsant activity in mouse assessed as protection against metrazole-induced seizures at 30 mg/kg, ip after 4 hrs by subcutaneous pentylenetetrazole seizure threshold test. Format: functional, organism-based. On the set-up: dose 30 mg/kg.
Settings: not given
An outline of the steps:
as §1
`CN1C(=O)CC(CCN2C(=O)C=CC2=O)(c2ccccc2)C1=O` (stereo not drawn): the outcome was Active.
The same measure, in the same setting: under `CN1C(=O)CC(c2ccc(NC(=O)CBr)cc2)C1=O` (stereo not drawn) stands “Active”; under `CN1C(=O)CC(c2ccccc2)C1=O` (stereo not drawn) [PHENSUXIMIDE], “Active”.

The test system of the next data set is Mus musculus. Description: Anticonvulsant activity against maximal electroshock-induced hindlimb tonic extensor component of seizure in ip dosed mouse assessed as duration of action by MES test. Format: functional.
Settings: not given
In a few lines: as §2
As to `CN1C(=O)CC(C(=O)CCl)(c2ccccc2)C1=O` (stereo not drawn), the Time stood at 3.5 h.
